# Assays:
# HFF = experiment: Cytotoxicity produced in stationary HFF cells was determined by microscopic inspection of uninfected cells; format: functional, cell-based; details: Homo sapiens
# How it was run: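 Uninfected stationary HFF cells inspected microscopically for cytotoxicity, scored at the time of HCMV plaque enumeration (7–10 days at 37 °C), duplicate wells. Compounds from 10 mg/mL DMSO stocks diluted in growth medium. IC50 from linear regression of % inhibition vs log10 concentration.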
# Human alphaherpesvirus 1 = experiment: Inhibitory concentration required against herpes simplex virus type-1 (HSV-1) expressed in BSC-1 cells was determined by ELISA assay; format: functional, organism-based; details: Human alphaherpesvirus 1, BSC-1
# How it was run: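 HSV-1 KOS strain. BSC-1 cells, 10 000 per well in MEM(E) with 10% calf serum, incubated overnight at 37 °C, then drug plus virus at 100 pfu/well, quadruplicate wells, 3 days at 37 °C. Detection with HRP-conjugated rabbit anti-HSV-1 antibody and TMB substrate, stopped with H₂SO₄ after 15 min, absorbance at 450 and 570 nm. IC50 by regression vs log10 concentration; acyclovir as positive control.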
# [1] = Cytotoxicity against KB cells was determined by crystal violet staining and spectrophotometric quantitation of dye eluted from stained cells; format: functional, cell-based
# How it was run: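 KB cells seeded at 3000–5000 per well, incubated overnight at 37 °C, then exposed to compound at six to eight concentrations for 48 h at 37 °C in CO₂ (two population doublings). Fixed with 95% ethanol, stained with 0.1% crystal violet, dye eluted with acidified ethanol, read at 570 nm. IC50 by linear regression of % inhibition vs log10 concentration.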
# Human betaherpesvirus 5 = experiment: Inhibitory concentration required against human cytomegalovirus (HCMV) expressed in HFF cells was determined by plaque reduction assay; format: functional, organism-based; details: Human betaherpesvirus 5, HFF
# How it was run: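 HCMV Towne strain, isolate P₀. HFF monolayers infected with about 100 pfu per cm²; after adsorption, compound (diluted from 10 mg/mL DMSO stock) added at four to eight concentrations in duplicate wells. Incubated 7–10 days at 37 °C, fixed and stained with crystal violet, plaques counted microscopically. IC50 from regression of % plaque reduction vs log10 concentration; ganciclovir as positive control.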
Structure (SMILES),IC50 (HFF) [µM],IC50 (Human alphaherpesvirus 1) [µM],IC50 [1] [µM],IC50 (Human betaherpesvirus 5) [µM]
"CC(=O)OC[C@H]1OC(n2c(Cl)c(C(C)=O)c3cc(Cl)c(Cl)cc32)C(O)[C@@H]1O (single isomer, unassigned)",32,20,40,0.3
"CCC(=O)c1c(Cl)n(C2O[C@H](CO)[C@@H](O)C2O)c2cc(Cl)c(Cl)cc12 (single isomer, unassigned)",> 100,20,100,2.5
"N#Cc1c(Cl)n(C2O[C@H](CO)[C@@H](O)C2O)c2cc(Cl)c(Cl)cc12 (single isomer, unassigned)",32,15,65,0.55
"O=C(c1c(Cl)n(C2O[C@H](CO)[C@@H](O)C2O)c2cc(Cl)c(Cl)cc12)C(F)(F)F (single isomer, unassigned)",32,15,20,6.2
"O=Cc1c(Br)n(C2O[C@H](CO)[C@@H](O)C2O)c2cc(Cl)c(Cl)cc12 (single isomer, unassigned)",32,20,50,0.32
"OC[C@H]1OC(n2c(Cl)c(I)c3cc(Cl)c(Cl)cc32)C(O)[C@@H]1O (single isomer, unassigned)",32,20,65,12
"CCCC(=O)OC[C@H]1OC(n2c(Cl)c(C=O)c3cc(Cl)c(Cl)cc32)C(O)[C@@H]1O (single isomer, unassigned)",32,9,40,0.25
"O=CCc1c(Cl)n(C2O[C@H](CO)[C@@H](O)C2O)c2cc(Cl)c(Cl)cc12 (single isomer, unassigned)",> 100,> 100,70,4
"OC[C@H]1O[C@@H](n2c(Cl)nc3cc(Cl)c(Cl)cc32)C(O)[C@@H]1O (single isomer, unassigned)",,,210,2.9
"OC[C@H]1O[C@@H](n2c(Br)nc3cc(Cl)c(Cl)cc32)C(O)[C@@H]1O (single isomer, unassigned)",,130,> 100,0.7
"O=Cc1c(Cl)n(C2O[C@H](CO)[C@@H](O)C2O)c2cc(Cl)c(Cl)cc12 (single isomer, unassigned)",45,40,45,0.23
"CCC(=O)c1c(Cl)n(C2O[C@H](COC(C)=O)[C@@H](O)C2O)c2cc(Cl)c(Cl)cc12 (single isomer, unassigned)",> 100,15,100,3.2
"COC(=O)OC[C@H]1OC(n2c(Cl)c(C=O)c3cc(Cl)c(Cl)cc32)C(O)[C@@H]1O (single isomer, unassigned)",32,15,50,0.2
"OC[C@H]1OC(n2c(Cl)c(-c3ccsc3)c3cc(Cl)c(Cl)cc32)C(O)[C@@H]1O (single isomer, unassigned)",> 100,45,60,31
"OC[C@H]1OC(n2c(Cl)c(Cl)c3cc(Cl)c(Cl)cc32)C(O)[C@@H]1O (single isomer, unassigned)",32,45,80,38
"CCC(=O)OC[C@H]1OC(n2c(Cl)c(C=O)c3cc(Cl)c(Cl)cc32)C(O)[C@@H]1O (single isomer, unassigned)",32,10,50,0.22
CC(=O)OC[C@H]1OC(n2c(Br)c(C=O)c3cc(Cl)c(Cl)cc32)[C@H](O)[C@@H]1O (some centres not stated),32,15,40,0.32
"Cc1c(Cl)n(C2O[C@H](CO)[C@@H](O)C2O)c2cc(Cl)c(Cl)cc12 (single isomer, unassigned)",32,70,> 100,32
"CC(=O)c1c(Cl)n(C2O[C@H](CO)[C@@H](O)C2O)c2cc(Cl)c(Cl)cc12 (single isomer, unassigned)",> 100,20,50,0.31
"OC[C@H]1OC(n2c(Cl)c(-c3ccco3)c3cc(Cl)c(Cl)cc32)C(O)[C@@H]1O (single isomer, unassigned)",32,50,80,42
Nc1nc2c(ncn2COC(CO)CO)c(=O)[nH]1 [GANCICLOVIR],> 100,,> 100,
CC(=O)OC[C@H]1OC(n2c(Cl)c(C=O)c3cc(Cl)c(Cl)cc32)[C@H](O)[C@@H]1O (some centres not stated),32,20,35,< 0.1
"CC(=O)OC[C@H]1OC(n2c(Cl)c(C#N)c3cc(Cl)c(Cl)cc32)C(O)[C@@H]1O (single isomer, unassigned)",32,50,70,2.5

# — ChEMBL document CHEMBL1137100, “Design, synthesis, and antiviral activity of certain 3-substituted 2,5,6-trichloroindole nucleosides” (J Med Chem, 2004)
